Columns and labels:
CYP4A11 [1] = target: T1, CYP4A11 (Homo sapiens, UniProt Q02928); experiment: Inhibition of P450 activities by DB289: lauric acid 12-hydroxylation; format: in vitro ADME; conditions: 3.0 μM DB289, pooled HLMs 0.25 mg/ml
In short: (§1)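 Test compound (3.0 μM) was preincubated 0 and 15 min with pooled microsomes (0.25 mg/ml) and 2 mM NADPH (final concentrations). A P450-selective marker substrate was then added and marker activity measured. Reference selective chemical inhibitors were run for comparison (none for CYP4A11). Solvent-only controls.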

recombinant human CYP2C8 = recombinant human CYP2C8 (Homo sapiens, UniProt P10632); experiment: DB289 consumption by recombinant CYP2C8; format: in vitro ADME; conditions: 3.0 μM DB289, 100 pmol/ml P450, 15 min
In short: (§2)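 Baculovirus-insect-cell Supersomes coexpressing human P450 with NADPH-P450 reductase; the CYP2E1 enzyme also had cytochrome b5. 3.0 μM substrate, 50 pmol/ml P450 (100 pmol/ml for CYP2C8 and CYP2C9), in 100 mM phosphate pH 7.4 with 3.3 mM MgCl2 and 1 mM NADPH, 37°C, 15 min. Quenched in ice-cold acidified acetonitrile with deuterated internal standard, then LC/MS/MS. Percent consumed relative to 0 min; control Supersomes; duplicates.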

recombinant human CYP3A4 = recombinant human CYP3A4 (Homo sapiens, UniProt P08684); experiment: DB289 consumption by recombinant CYP3A4; format: in vitro ADME; conditions: 3.0 μM DB289, 50 pmol/ml P450, 15 min
In short: as §2

recombinant CYP4F3B = target: T2, recombinant CYP4F3B (Homo sapiens, UniProt Q08477); experiment: DB289 consumption by recombinant CYP4F3B; format: in vitro ADME; conditions: 3.0 μM DB289, 50 pmol/ml P450, 15 min
T2 sequence (Q08477 1-520 isoform Q08477-2): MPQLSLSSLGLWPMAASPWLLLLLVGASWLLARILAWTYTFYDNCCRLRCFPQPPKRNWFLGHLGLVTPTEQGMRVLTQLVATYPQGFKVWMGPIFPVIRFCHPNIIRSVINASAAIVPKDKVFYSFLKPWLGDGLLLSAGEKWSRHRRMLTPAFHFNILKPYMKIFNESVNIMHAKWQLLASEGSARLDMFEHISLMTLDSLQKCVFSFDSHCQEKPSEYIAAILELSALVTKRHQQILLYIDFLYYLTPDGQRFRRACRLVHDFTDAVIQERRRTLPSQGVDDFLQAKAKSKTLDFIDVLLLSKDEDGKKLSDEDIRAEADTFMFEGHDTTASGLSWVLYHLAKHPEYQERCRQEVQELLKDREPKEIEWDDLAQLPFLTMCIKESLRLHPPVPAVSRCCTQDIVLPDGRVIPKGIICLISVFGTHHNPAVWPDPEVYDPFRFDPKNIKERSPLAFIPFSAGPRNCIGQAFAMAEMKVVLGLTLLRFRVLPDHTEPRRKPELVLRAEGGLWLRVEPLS
In short: (§3)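 A second recombinant panel (Supersomes; the CYP2J2, CYP3A7 and CYP4F forms coexpressed with reductase and cytochrome b5). Each enzyme was incubated alone with 3.0 μM substrate and NADPH in pH 7.4 phosphate/MgCl2 at 37°C for 15 min. Acetonitrile quench with internal standard, centrifugation, LC/MS/MS. Percent consumed normalised to 0 min. Control Supersomes; means of duplicates.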

[2] = DB289 metabolism by heat-inactivated human liver microsomes; format: in vitro ADME; conditions: 60°C for 90 s; data not shown
In short: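 Human liver microsomes were heated at 60°C for 90 s before incubation to inactivate flavin monooxygenase. Then used in standard NADPH incubations (pH 7.4 phosphate, MgCl2, 37°C) to test FMO contribution to substrate metabolism.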

CYP2E1 [3] = target: T3, CYP2E1 (Homo sapiens, UniProt P05181); experiment: Inhibition of P450 activities by DB289: lauric acid 11-hydroxylation; format: in vitro ADME; conditions: 3.0 μM DB289, pooled HLMs 0.25 mg/ml
T3 sequence (P05181 whole entry): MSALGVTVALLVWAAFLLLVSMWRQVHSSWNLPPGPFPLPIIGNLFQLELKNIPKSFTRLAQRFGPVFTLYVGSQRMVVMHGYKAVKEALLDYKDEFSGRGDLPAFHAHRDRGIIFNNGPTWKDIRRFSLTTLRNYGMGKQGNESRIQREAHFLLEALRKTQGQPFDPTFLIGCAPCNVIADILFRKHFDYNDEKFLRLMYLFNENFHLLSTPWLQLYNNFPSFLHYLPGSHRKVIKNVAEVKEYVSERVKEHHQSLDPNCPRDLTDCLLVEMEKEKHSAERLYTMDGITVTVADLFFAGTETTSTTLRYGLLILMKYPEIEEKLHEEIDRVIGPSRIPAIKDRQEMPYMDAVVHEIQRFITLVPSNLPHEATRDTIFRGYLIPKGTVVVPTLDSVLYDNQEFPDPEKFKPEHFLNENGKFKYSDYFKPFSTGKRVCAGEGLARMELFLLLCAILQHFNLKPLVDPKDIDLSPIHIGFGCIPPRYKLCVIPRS
In short: as §1

[4] = target: recombinant human CYP4F12 (Homo sapiens, UniProt Q9HCS2); experiment: DB289 consumption by recombinant CYP4F12; format: in vitro ADME; conditions: 3.0 μM DB289, 50 pmol/ml P450, 15 min
recombinant human CYP4F12, sequence (Q9HCS2 whole entry): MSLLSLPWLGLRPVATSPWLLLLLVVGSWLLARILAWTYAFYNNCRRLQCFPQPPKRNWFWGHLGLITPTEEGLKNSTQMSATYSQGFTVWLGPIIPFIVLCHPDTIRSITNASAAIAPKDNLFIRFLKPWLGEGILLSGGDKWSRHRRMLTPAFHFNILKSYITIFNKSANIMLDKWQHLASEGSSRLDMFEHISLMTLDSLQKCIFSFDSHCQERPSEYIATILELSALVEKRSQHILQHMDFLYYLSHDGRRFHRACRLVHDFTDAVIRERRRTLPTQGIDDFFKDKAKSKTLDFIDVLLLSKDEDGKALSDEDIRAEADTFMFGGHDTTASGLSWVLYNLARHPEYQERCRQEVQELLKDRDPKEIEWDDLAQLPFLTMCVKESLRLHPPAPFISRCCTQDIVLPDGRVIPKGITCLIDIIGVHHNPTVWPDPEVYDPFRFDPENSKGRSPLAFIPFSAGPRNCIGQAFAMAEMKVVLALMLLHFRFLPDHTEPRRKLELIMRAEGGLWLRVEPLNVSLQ
In short: as §3

CYP2C19 [5] = target: T4, CYP2C19 (Homo sapiens, UniProt P33261); experiment: Inhibition of P450 activities by DB289: S-mephenytoin 4′-hydroxylation; format: in vitro ADME; conditions: 3.0 μM DB289, pooled HLMs 0.25 mg/ml
T4 sequence (P33261 whole entry): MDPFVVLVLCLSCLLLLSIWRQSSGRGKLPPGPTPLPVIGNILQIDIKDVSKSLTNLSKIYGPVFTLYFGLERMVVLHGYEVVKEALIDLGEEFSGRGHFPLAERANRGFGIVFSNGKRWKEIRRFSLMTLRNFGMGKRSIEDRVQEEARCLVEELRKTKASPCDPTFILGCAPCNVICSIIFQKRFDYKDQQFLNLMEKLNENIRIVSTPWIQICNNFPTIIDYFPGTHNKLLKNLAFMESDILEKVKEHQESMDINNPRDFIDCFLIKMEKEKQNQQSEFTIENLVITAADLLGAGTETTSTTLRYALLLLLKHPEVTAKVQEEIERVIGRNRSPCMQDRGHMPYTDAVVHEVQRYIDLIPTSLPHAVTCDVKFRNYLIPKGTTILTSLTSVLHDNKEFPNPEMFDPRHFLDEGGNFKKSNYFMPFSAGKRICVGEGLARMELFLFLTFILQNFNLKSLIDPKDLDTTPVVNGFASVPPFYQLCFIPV
In short: as §1

CYP3A4/5 = experiment: Inhibition of P450 activities by DB289: testosterone 6β-hydroxylation; format: in vitro ADME, human; conditions: 3.0 μM DB289, pooled HLMs 0.25 mg/ml
In short: as §1

[6] = target: recombinant human CYP4F3A (Homo sapiens, UniProt Q08477); experiment: DB289 consumption by recombinant CYP4F3A; format: in vitro ADME; conditions: 3.0 μM DB289, up to 120 min
recombinant human CYP4F3A, sequence (Q08477 whole entry): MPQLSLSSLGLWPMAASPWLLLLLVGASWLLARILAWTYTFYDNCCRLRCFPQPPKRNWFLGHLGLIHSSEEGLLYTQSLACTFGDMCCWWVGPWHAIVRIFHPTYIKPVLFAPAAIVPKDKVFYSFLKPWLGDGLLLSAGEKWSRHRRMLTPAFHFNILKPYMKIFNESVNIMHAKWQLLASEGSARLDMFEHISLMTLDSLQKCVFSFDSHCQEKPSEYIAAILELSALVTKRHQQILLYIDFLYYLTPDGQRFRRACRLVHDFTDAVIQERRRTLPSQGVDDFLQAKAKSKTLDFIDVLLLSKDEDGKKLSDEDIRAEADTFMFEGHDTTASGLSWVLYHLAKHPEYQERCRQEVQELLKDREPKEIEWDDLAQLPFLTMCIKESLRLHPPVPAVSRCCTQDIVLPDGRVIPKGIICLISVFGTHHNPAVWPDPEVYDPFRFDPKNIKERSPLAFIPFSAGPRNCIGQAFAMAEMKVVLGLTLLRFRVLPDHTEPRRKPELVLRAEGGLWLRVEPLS

CYP2D6 = CYP2D6 (Homo sapiens, UniProt P10635); experiment: Inhibition of P450 activities by DB289: debrisoquine 4-hydroxylation; format: in vitro ADME; conditions: 3.0 μM DB289, pooled HLMs 0.25 mg/ml
CYP2D6, sequence (P10635 whole entry): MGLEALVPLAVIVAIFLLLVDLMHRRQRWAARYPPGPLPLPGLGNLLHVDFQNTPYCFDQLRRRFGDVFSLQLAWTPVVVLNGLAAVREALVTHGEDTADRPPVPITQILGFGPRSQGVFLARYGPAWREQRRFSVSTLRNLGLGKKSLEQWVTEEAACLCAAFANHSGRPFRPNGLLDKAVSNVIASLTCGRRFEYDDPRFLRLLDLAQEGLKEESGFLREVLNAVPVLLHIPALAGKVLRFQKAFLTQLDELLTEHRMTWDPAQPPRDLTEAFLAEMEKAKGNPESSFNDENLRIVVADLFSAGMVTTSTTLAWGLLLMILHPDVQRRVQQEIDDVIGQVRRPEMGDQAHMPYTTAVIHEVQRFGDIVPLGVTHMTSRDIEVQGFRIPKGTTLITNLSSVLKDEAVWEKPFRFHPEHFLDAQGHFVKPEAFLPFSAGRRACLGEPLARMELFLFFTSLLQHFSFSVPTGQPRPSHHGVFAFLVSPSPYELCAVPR
In short: as §1

CYP4A11 [7] = target: T1, CYP4A11; experiment: DB289 consumption by recombinant CYP4A11; format: in vitro ADME; conditions: 3.0 μM DB289, 50 pmol/ml P450, 15 min
recombinant human CYP1B1 = recombinant human CYP1B1 (Homo sapiens, UniProt Q16678); experiment: DB289 consumption by recombinant CYP1B1; format: in vitro ADME; conditions: 3.0 μM DB289, 50 pmol/ml P450, 15 min
recombinant human CYP1B1, sequence (Q16678 whole entry): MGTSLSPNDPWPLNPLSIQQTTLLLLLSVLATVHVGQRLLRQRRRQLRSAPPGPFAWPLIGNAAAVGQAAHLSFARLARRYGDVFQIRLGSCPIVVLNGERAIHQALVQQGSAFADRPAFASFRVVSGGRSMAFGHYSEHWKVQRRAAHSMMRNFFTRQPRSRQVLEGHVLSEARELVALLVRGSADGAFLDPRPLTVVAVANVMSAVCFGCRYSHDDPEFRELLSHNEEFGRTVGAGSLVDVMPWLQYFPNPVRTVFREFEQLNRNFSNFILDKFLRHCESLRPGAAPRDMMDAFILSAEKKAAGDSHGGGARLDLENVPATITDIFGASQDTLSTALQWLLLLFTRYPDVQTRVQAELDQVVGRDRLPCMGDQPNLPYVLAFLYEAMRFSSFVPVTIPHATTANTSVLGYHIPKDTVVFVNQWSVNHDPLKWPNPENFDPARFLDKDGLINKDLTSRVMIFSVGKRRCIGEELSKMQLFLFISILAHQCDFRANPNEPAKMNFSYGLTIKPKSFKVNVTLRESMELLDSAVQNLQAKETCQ
In short: as §2

[8] = target: flavin monooxygenase 3 (FMO3) (Homo sapiens, UniProt P31513); experiment: Incubation of DB289 with recombinant FMO3; format: in vitro ADME; conditions: FMO3 0.5 mg/ml
In short: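 Baculovirus insect-cell-expressed human FMO3 at 0.5 mg/ml. Incubated with substrate under the conditions used for the liver-microsome consumption assay: pH 7.4 phosphate, MgCl2, NADPH, 37°C. Analysed by LC/MS/MS.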

[9] = oral; ref Yeates, 2003; cited from earlier work
CYP2C9 [10] = target: T5, CYP2C9 (Homo sapiens, UniProt P11712); experiment: Inhibition of P450 activities by DB289: diclofenac 4′-hydroxylation; format: in vitro ADME; conditions: 3.0 μM DB289, pooled HLMs 0.25 mg/ml
T5 sequence (P11712 whole entry): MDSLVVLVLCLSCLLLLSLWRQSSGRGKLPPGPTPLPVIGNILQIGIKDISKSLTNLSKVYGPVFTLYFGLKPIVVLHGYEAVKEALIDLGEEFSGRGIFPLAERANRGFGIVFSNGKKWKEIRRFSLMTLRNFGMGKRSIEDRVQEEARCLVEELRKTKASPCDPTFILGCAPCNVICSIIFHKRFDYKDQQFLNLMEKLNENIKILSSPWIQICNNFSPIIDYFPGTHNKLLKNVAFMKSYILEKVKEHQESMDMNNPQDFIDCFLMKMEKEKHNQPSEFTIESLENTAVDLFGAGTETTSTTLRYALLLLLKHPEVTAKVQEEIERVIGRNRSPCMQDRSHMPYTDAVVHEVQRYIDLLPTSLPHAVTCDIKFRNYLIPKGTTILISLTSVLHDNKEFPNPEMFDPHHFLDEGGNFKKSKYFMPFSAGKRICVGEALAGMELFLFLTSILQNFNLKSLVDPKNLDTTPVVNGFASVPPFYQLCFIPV
In short: as §1

CYP2E1 [11] = target: T3, CYP2E1; experiment: DB289 consumption by recombinant CYP2E1; format: in vitro ADME; conditions: 3.0 μM DB289, 50 pmol/ml P450, 15 min
In short: as §2

CYP2C19 [12] = target: T4, CYP2C19; experiment: DB289 consumption by recombinant CYP2C19; format: in vitro ADME; conditions: 3.0 μM DB289, 50 pmol/ml P450, 15 min
In short: as §2

CYP2C9 [13] = target: T5, CYP2C9; experiment: DB289 consumption by recombinant CYP2C9; format: in vitro ADME; conditions: 3.0 μM DB289, 100 pmol/ml P450, 15 min
In short: as §2

recombinant human CYP1A2 = recombinant human CYP1A2 (Homo sapiens, UniProt P05177); experiment: Kinetics of M1 formation by recombinant CYP1A2; format: in vitro ADME
recombinant human CYP1A2, sequence (P05177 2-516 limits assumed): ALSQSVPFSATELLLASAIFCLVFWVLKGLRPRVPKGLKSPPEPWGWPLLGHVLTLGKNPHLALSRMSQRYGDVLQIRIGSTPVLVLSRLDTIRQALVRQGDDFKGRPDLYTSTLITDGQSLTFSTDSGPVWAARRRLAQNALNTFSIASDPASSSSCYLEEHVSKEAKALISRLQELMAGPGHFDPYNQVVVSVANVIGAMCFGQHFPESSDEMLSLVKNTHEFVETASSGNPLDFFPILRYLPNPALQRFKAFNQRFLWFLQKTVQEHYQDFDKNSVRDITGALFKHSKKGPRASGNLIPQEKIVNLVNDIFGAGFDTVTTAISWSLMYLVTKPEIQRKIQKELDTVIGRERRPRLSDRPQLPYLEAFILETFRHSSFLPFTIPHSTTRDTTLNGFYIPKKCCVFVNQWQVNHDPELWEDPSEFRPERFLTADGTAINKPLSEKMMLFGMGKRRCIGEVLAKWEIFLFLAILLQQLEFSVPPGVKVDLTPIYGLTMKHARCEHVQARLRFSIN
In short: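 Recombinant P450 (10–50 pmol/ml) with substrate from 0.05 μM upward, under initial-rate conditions (<20% consumption). 250 μl at 37°C, started with NADPH after 5 min equilibration. Run times: 2 min for CYP1A1/1A2; 5 min for CYP1B1, 2J2 and 4F2; 15 min for CYP2C8, 4F3B and 4F12. M1 measured by LC/MS/MS. Mean of duplicates fitted to Michaelis-Menten; CLint = Vmax/Km.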

recombinant human CYP3A7 = recombinant human CYP3A7 (Homo sapiens, UniProt P24462); experiment: DB289 consumption by recombinant CYP3A7; format: in vitro ADME; conditions: 3.0 μM DB289, 50 pmol/ml P450, 15 min
In short: as §3

T1 sequence (Q02928 5-519): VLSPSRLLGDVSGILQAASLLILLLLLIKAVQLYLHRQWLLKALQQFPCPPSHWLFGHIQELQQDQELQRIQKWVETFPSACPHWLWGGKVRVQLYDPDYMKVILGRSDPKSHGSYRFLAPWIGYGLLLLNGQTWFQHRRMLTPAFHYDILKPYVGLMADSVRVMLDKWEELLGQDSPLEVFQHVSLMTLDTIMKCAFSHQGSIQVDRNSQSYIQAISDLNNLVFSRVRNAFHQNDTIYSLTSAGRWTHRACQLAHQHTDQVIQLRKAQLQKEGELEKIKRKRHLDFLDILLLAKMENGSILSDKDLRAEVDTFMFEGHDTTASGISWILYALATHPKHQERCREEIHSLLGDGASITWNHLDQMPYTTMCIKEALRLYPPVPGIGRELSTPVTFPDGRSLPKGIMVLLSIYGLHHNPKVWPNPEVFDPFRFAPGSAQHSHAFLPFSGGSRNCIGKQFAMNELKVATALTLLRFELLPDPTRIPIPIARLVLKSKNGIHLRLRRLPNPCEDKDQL

inhibition of CYP4A11 activity (CYP4A11 [1]): minimal to no inhibition | percentage of substrate consumed (recombinant human CYP2C8): 5% | percentage of substrate consumed (recombinant human CYP3A4): 18% | percentage of substrate consumed (recombinant CYP4F3B): 40% | effect of heat inactivation of microsomes on DB289 metabolism [2]: did not impede DB289 metabolism | inhibition of CYP2E1 activity (CYP2E1 [3]): minimal to no inhibition | percentage of substrate consumed [4]: 10% | inhibition of CYP2C19 activity (CYP2C19 [5]): minimal to no inhibition | inhibition of CYP3A activity (CYP3A4/5): minimal to no inhibition | DB289 consumption [6]: little DB289 consumption | inhibition of CYP2D6 activity (CYP2D6): minimal to no inhibition | percentage of substrate consumed (CYP4A11 [7]): less than 5% | percentage of substrate consumed (recombinant human CYP1B1): 46% | metabolism of DB289 by recombinant human FMO3 [8]: did not show any detectable metabolism | inhibition of CYP2C9 activity (CYP2C9 [10]): 20−25% | percentage of substrate consumed (CYP2E1 [11]): 7% | percentage of substrate consumed (CYP2C19 [12]): less than 5% | percentage of substrate consumed (CYP2C9 [13]): less than 5% | efficiency of CYP1A2 relative to CYP3A4, 2D6, 2E1, or 3A5 (intrinsic or maximal clearance) (recombinant human CYP1A2): ≥ 300 fold | percentage of substrate consumed (recombinant human CYP3A7): less than 5%
SMILES: CON=C(N)c1ccc(-c2ccc(-c3ccc(C(N)=NOC)cc3)o2)cc1 [DB289, 2,5-bis(4-amidinophenyl)furan-bis-O-methylamidoxime]
tolerability [9]: well tolerated, with no serious side effects

Source: article PMC2077835 (Drug metabolism and disposition: the biological fate of …, 2006)
